Assay results gathered from unrelated publications.
Protocols differ between the studies behind these lines.
Cell line: NCI-H460
Effect on: cell growth or viability

COc1cccc(Oc2ccccc2NC(=O)CNC(=O)c2cccc3ccccc23)c1
GI50 (SRB; 48 h): 295 nM

COc1ccc(C(=O)/C=C/c2ccc3ccccc3c2)cc1S(N)(=O)=O
GI50 (SRB; 48 h): 3000 nM

C=C(Cl)C(=O)Nc1cc(Nc2nc(N3CCCC3)c3sccc3n2)c(OC)cc1N(C)CCN(C)C
IC50 (MTT): 6480 nM

COc1ccc(C(=O)/C=C/c2cc3c(cc2Br)OCO3)cc1S(N)(=O)=O
GI50 (SRB; 48 h): 4000 nM

C=CC(=O)Nc1cccc(Oc2nc(Nc3ccc(N4CCN(C)CC4)cc3)nc3ccsc23)c1
IC50 (MTT): 642 nM

c1ccc2cc(Cn3cc[n+](Cc4ccc5ccccc5c4)c3)ccc2c1
TGI (SRB): 10.4 µM

COc1ccc(C(=O)/C=C/c2cccnc2)cc1S(N)(=O)=O
GI50 (SRB; 48 h): 9100 nM

C=CC(=O)Nc1cc(Nc2nc(N3CCc4sccc4C3)c3cccnc3n2)c(OC)cc1N1CCC(N(C)C)CC1
IC50 (MTT): 558 nM

COc1ccc(C(=O)/C=C/c2cccc3ccccc23)cc1S(N)(=O)=O
inhibition (SRB; 10 µM): 98%

CCc1n(Cc2ccc3ccccc3n2)cc[n+]1Cc1ccc2ccccc2c1
TGI (SRB): 10.8 µM

C=C(c1ccc(C(=O)O)cc1)c1cc2c(cc1C)C(C)(C)CCC2(C)C
EC50 (MTT; 72 h): 52 µM

C=CC(=O)Nc1cc(Nc2nc(N3CCc4sccc4C3)c3cccnc3n2)c(OC)cc1N1CCSCC1
IC50 (MTT): 229 nM

COc1ccccc1/C=C/C(=O)c1ccc(OC)c(S(N)(=O)=O)c1
GI50 (SRB; 48 h): 2100 nM

Cc1n(Cc2ccc3ccccc3n2)cc[n+]1Cc1ccc2ccccc2c1
TGI (SRB): 14.4 µM

COc1cc(-c2ccc(-c3ccc(C(=N)N)nc3)s2)cc(OC)c1OC
GI50 (SRB): 2100 nM

COc1ccc(C(=O)/C=C/c2ccccc2Br)cc1S(N)(=O)=O
GI50 (SRB; 48 h): 2000 nM

CCCCc1n(Cc2ccc3ccccc3n2)cc[n+]1Cc1ccc2ccccc2n1
TGI (SRB): 11.6 µM

C=C(Cl)C(=O)Nc1cc(Nc2nc(N3CCOCC3)c3sccc3n2)c(OC)cc1N(C)CCN(C)C
IC50 (MTT): 1840 nM

S=C([S][Au-][P+](CCCCCC[P+]([Au-][S]C(=S)n1cccn1)(c1ccccc1)c1ccccc1)(c1ccccc1)c1ccccc1)n1cccn1
GI50 (SRB): 1430 nM

C=C(Cl)C(=O)Nc1cc(Nc2nc(N3CCSCC3)c3sccc3n2)c(OC)cc1N(C)CCN(C)C
IC50 (MTT): 1320 nM

CN1C[C@H](C(=O)N[C@]2(C)O[C@@]3(O)[C@@H]4CCCN4C(=O)[C@H](Cc4ccccc4)N3C2=O)C[C@@H]2c3cccc4[nH]cc(c34)C[C@H]21
EC50 (MTT; 72 h): 67 µM
